Source: ChEMBL document CHEMBL4706624, “Synthesis and evaluation of new quinazoline-benzimidazole hybrids as potent anti-microbial agents against multidrug resistant Staphylococcus aureus and Mycobacterium tuberculosis” (Eur J Med Chem, 2021)
Converted amounts (≈) assume the structure as drawn.

Experiments:
Staphylococcus aureus [1] = test: Antibacterial activity against Staphylococcus aureus ATCC 29213 measured after 16 to 18 hrs; assay type: functional; conditions: time 16-18 hrs
In short: (§1)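 Broth microdilution MIC. Strains grown on MHA; a single colony was grown overnight in CA-MHB at 37 °C with shaking for 18–24 h. Cultures were diluted by OD600 to ~10⁶ cfu/mL and exposed to compound at […]. Plates were incubated at 37 °C for 16-18 h. MIC = lowest concentration with no visible growth. Levofloxacin was the reference. Three independent runs, each in duplicate.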

[2] = system: Mycobacterium tuberculosis; test: Antitubercular activity against Mycobacterium tuberculosis H37Rv ATCC 27294 measured after 7 days by broth microdilution method; assay type: functional; conditions: H37Rv ATCC 27294, 168 h, time 7 day
In short: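 H37Rv in Middlebrook 7H9 with 10% ADC, 0.2% glycerol, 0.05% Tween-80. Inoculum ~10⁶ cfu/mL set by OD600. Twofold serial dilutions, 0.0064–0.00005 g/100 mL. Incubated at 37 °C for 7 days, then Presto blue resazurin read-out. MIC = lowest concentration inhibiting visible growth. Triplicate runs, each in duplicate.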

Staphylococcus aureus [3] = test: Antibacterial activity against methicillin-sensitive Staphylococcus aureus ATCC 29213 measured after 16 to 18 hrs; assay type: functional; conditions: time 16-18 hrs; in short: as §1
Staphylococcus aureus [4] = test: Antibacterial activity against methicillin-resistant Staphylococcus aureus NR100 measured after 16 to 18 hrs; assay type: functional; conditions: time 16-18 hrs; in short: as §1
Staphylococcus aureus [5] = test: Antibacterial activity against methicillin-resistant Staphylococcus aureus NR119 measured after 16 to 18 hrs; assay type: functional; conditions: time 16-18 hrs; in short: as §1
Staphylococcus aureus [6] = test: Antibacterial activity against methicillin-resistant Staphylococcus aureus NR10129 measured after 16 to 18 hrs; assay type: functional; conditions: time 16-18 hrs; in short: as §1
Staphylococcus aureus [7] = test: Antibacterial activity against methicillin-resistant Staphylococcus aureus NR10198 measured after 16 to 18 hrs; assay type: functional; conditions: time 16-18 hrs; in short: as §1
Staphylococcus aureus [8] = test: Antibacterial activity against methicillin-resistant Staphylococcus aureus NR10192 measured after 16 to 18 hrs; assay type: functional; conditions: time 16-18 hrs; in short: as §1
Staphylococcus aureus [9] = test: Antibacterial activity against methicillin-resistant Staphylococcus aureus NR10186 measured after 16 to 18 hrs; assay type: functional; conditions: time 16-18 hrs; in short: as §1
Staphylococcus aureus [10] = test: Antibacterial activity against methicillin-resistant Staphylococcus aureus NR10193 measured after 16 to 18 hrs; assay type: functional; conditions: time 16-18 hrs; in short: as §1
Staphylococcus aureus [11] = test: Antibacterial activity against methicillin-resistant Staphylococcus aureus NR10194 measured after 16 to 18 hrs; assay type: functional; conditions: time 16-18 hrs; in short: as §1
Staphylococcus aureus [12] = test: Antibacterial activity against methicillin-resistant Staphylococcus aureus NR10191 measured after 16 to 18 hrs; assay type: functional; conditions: time 16-18 hrs; in short: as §1
Staphylococcus aureus [13] = test: Antibacterial activity against vancomycin-resistant Staphylococcus aureus VRS1 measured after 16 to 18 hrs; assay type: functional; conditions: time 16-18 hrs; in short: as §1
Staphylococcus aureus [14] = test: Antibacterial activity against vancomycin-resistant Staphylococcus aureus VRS4 measured after 16 to 18 hrs; assay type: functional; conditions: time 16-18 hrs; in short: as §1
Staphylococcus aureus [15] = test: Antibacterial activity against vancomycin-resistant Staphylococcus aureus VRS12 measured after 16 to 18 hrs; assay type: functional; conditions: time 16-18 hrs; in short: as §1
Escherichia coli = test: Antibacterial activity against Escherichia coli ATCC 25922 measured after 16 to 18 hrs; assay type: functional; conditions: time 16-18 hrs; in short: as §1
Klebsiella pneumoniae = test: Antibacterial activity against Klebsiella pneumoniae BAA-1705 measured after 16 to 18 hrs; assay type: functional; conditions: ATCC BAA-1705, time 16-18 hrs; in short: as §1
Acinetobacter baumannii = test: Antibacterial activity against Acinetobacter baumannii BAA1605 measured after 16 to 18 hrs; assay type: functional; conditions: time 16-18 hrs; in short: as §1
Pseudomonas aeruginosa = test: Antibacterial activity against Pseudomonas aeruginosa ATCC 27853 measured after 16 to 18 hrs; assay type: functional; conditions: time 16-18 hrs; in short: as §1
[16] = system: Mycobacteroides abscessus; test: Antimycobacterial activity against Mycobacterium abscessus ATCC 19977 by broth microdilution method; assay type: functional
In short: (§2)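 Broth microdilution MIC in Middlebrook 7H9 with 10% ADC-Tween-80 (BSA, dextrose, 0.2% glycerol, 0.05% Tween-80). Inoculum ~10⁶ cfu/mL set by OD600. Compounds were twofold serially diluted, 0.0064–0.00005 g/100 mL (DMSO stocks). Presto blue resazurin dye was used as read-out. MIC = lowest concentration inhibiting visible growth. Triplicate runs, each in duplicate.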

[17] = system: Mycolicibacterium fortuitum; test: Antimycobacterial activity against Mycobacterium fortuitum ATCC 6841 by broth microdilution method; assay type: functional; in short: as §2
Mycobacteroides chelonae = test: Antimycobacterial activity against Mycobacterium chelonae ATCC 35752 by broth microdilution method; assay type: functional; in short: as §2
[18] = Cytotoxicity against African green monkey Vero cells assessed as reduction in cell viability measured after 72 hrs by MTT assay; assay type: cell-based; conditions: chlorocebus sabaeus
In short: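 Vero cells (ATCC CCL-81), ~10³ cells/well, held 24 h at 37 °C in 5% CO₂. Compound at 100–5 mg/L for 72 h. MTT was added for 4 h, formazan dissolved in DMSO, OD read at 540 nm. CC50 = concentration giving 50% viability reduction. Doxorubicin was the positive control. Triplicate.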

[19] = Selectivity index, ratio of CC50 for cytotoxicity against African green monkey Vero cells to MIC for antibacterial activity against Staphylococcus aureus ATCC 29213; assay type: toxicity, cell-based; conditions: read-out: Selectivity Index
In short: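 SI = Vero CC50 (MTT, 72 h) divided by MIC against S. aureus ATCC 29213 (CA-MHB broth microdilution, 16-18 h, 37 °C).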

SMILES | MIC (Staphylococcus aureus [1]) [µg/mL] | MIC [2] [µg/mL] | MIC (Escherichia coli) [µg/mL] | MIC (Klebsiella pneumoniae) [µg/mL] | MIC (Acinetobacter baumannii) [µg/mL] | MIC (Pseudomonas aeruginosa) [µg/mL] | MIC [16] [µg/mL] | MIC [17] [µg/mL] | MIC (Mycobacteroides chelonae) [µg/mL] | also measured
N#Cc1ccc(/C=C/c2nc3ccccc3c(=O)n2-c2ccc(C(=O)O)c(O)c2)cc1 | 0.03 (≈ 0.0733 µM) | 64 (≈ 156 µM) | – | – | – | – | – | – | – | –
CCCCCCCCCC(=O)N[C@@H](Cc1c[nH]c2ccccc12)C(=O)N[C@H](CC(N)=O)C(=O)N[C@@H](CC(=O)O)C(=O)N[C@@H]1C(=O)NCC(=O)N[C@@H](CCCN)C(=O)N[C@@H](CC(=O)O)C(=O)N[C@H](C)C(=O)N[C@@H](CC(=O)O)C(=O)NCC(=O)N[C@H](CO)C(=O)N[C@@H]([C@H](C)CC(=O)O)C(=O)N[C@@H](CC(=O)c2ccccc2N)C(=O)O[C@@H]1C | – | – | – | – | – | – | – | – | – | MIC (Staphylococcus aureus [3]): 1 µg/mL (≈ 0.617 µM); MIC (Staphylococcus aureus [4]): 1 µg/mL (≈ 0.617 µM); MIC (Staphylococcus aureus [5]): 1 µg/mL (≈ 0.617 µM); MIC (Staphylococcus aureus [6]): 0.5 µg/mL (≈ 0.309 µM); MIC (Staphylococcus aureus [7]): 0.5 µg/mL (≈ 0.309 µM); MIC (Staphylococcus aureus [8]): 1 µg/mL (≈ 0.617 µM); MIC (Staphylococcus aureus [9]): 0.5 µg/mL (≈ 0.309 µM); MIC (Staphylococcus aureus [10]): 1 µg/mL (≈ 0.617 µM); MIC (Staphylococcus aureus [11]): 0.5 µg/mL (≈ 0.309 µM); MIC (Staphylococcus aureus [12]): 1 µg/mL (≈ 0.617 µM); MIC (Staphylococcus aureus [13]): 1 µg/mL (≈ 0.617 µM); MIC (Staphylococcus aureus [14]): 0.5 µg/mL (≈ 0.309 µM); MIC (Staphylococcus aureus [15]): 0.5 µg/mL (≈ 0.309 µM)
Fc1ccc2[nH]c(-c3ccc(Nc4nc(-c5ccccc5)nc5ccccc45)cc3)nc2c1 | 4 (≈ 9.27 µM) | > 64 | > 64 | > 64 | > 64 | > 64 | > 64 | > 64 | 32 (≈ 74.2 µM) | CC50 at 72 h [18]: 40 µg/mL (≈ 92.7 µM); selectivity ratio [19]: 10
FC(F)(F)c1nc2ccc(Nc3nc(-c4cccs4)nc4ccccc34)cc2[nH]1 | 64 (≈ 156 µM) | 64 (≈ 156 µM) | > 64 | > 64 | > 64 | > 64 | > 64 | > 64 | > 64 | –
O=C(Nc1ccc2nc(-c3ccc4ccccc4c3)[nH]c2c1)c1ccc(Nc2nc(-c3ccccc3)nc3ccccc23)cc1 | > 64 | 64 (≈ 110 µM) | > 64 | > 64 | > 64 | > 64 | > 64 | > 64 | > 64 | –
O=C(Nc1ccc2nc(C(F)(F)F)[nH]c2c1)c1ccc(Nc2nc(-c3ccccc3)nc3ccccc23)cc1 | 32 (≈ 61 µM) | 64 (≈ 122 µM) | > 64 | > 64 | > 64 | > 64 | > 64 | > 64 | > 64 | –
Clc1ccc(-c2nc(Nc3ccc(-c4nc5cc(Cl)ccc5[nH]4)cc3)c3ccccc3n2)cc1 | > 64 | – | > 64 | > 64 | > 64 | > 64 | – | – | – | –
O=C(Nc1ccc2nc(-c3cnc4c(Cl)cccc4c3)[nH]c2c1)c1ccc(Nc2nc(-c3ccccc3)nc3ccccc23)cc1 | > 64 | 16 (≈ 25.9 µM) | > 64 | > 64 | > 64 | > 64 | > 64 | > 64 | > 64 | CC50 at 72 h [18]: > 100 µg/mL; selectivity ratio [19]: > 6.25
O=C(Nc1ccc2nc(-c3ccc(Br)cc3F)[nH]c2c1)c1ccc(Nc2nc(-c3ccccc3)nc3ccccc23)cc1 | 64 (≈ 102 µM) | > 64 | > 64 | > 64 | > 64 | > 64 | > 64 | > 64 | > 64 | –
COc1ccc(-c2nc(Nc3ccc(-c4nc5cc([N+](=O)[O-])ccc5[nH]4)cc3)c3ccccc3n2)cc1OC | > 64 | 8 (≈ 15.4 µM) | > 64 | > 64 | > 64 | > 64 | > 64 | 4 (≈ 7.71 µM) | 8 (≈ 15.4 µM) | CC50 at 72 h [18]: 100 µg/mL (≈ 193 µM); selectivity ratio [19]: 12.5
Brc1ccc2[nH]c(-c3ccc(Nc4nc(-c5ccccc5)nc5ccccc45)cc3)nc2c1 | > 64 | – | > 64 | > 64 | > 64 | > 64 | – | – | – | –
